# Measured values published in ChEMBL document CHEMBL4052730, “Synthesis and evaluation of (E)-2-(5-phenylpent-2-en-4-ynamido)cyclohex-1-ene-1-carboxylate derivatives as HCA2 receptor agonists” (Bioorg Med Chem, 2017).
# Assays:
# [1] = molecular target: T1, Hydroxycarboxylic acid receptor 2 (Homo sapiens, UniProt Q8TDS4); assay: Agonist activity at recombinant human HCA2 receptor expressed in Flp-IN HEK cells assessed as reduction in forskolin-stimulated cAMP accumulation measured after 30 mins; assay type: functional, cell-based
# In short: (§1)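 Flp-In-293 cells stably expressing recombinant human HCA2, 12,000 cells/well, treated with compounds plus 3 µM forskolin for 30 min in PBS containing 0.5 mM IBMX, without BSA. Read-out is reduction of forskolin-stimulated cAMP, reported as EC50 and as maximal inhibition (%). Mean ± SD of at least three experiments, each in duplicate.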
# [2] = molecular target: T1, Hydroxycarboxylic acid receptor 2; assay: Displacement of [5,6-3H]-nicotinic acid from recombinant human HCA2 receptor expressed in Flp-IN HEK cell membranes after 2 hrs by microbeta counting method
# In short: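 Membranes from human HCA2-expressing Flp-In-293 cells were prepared by acoustic disruption in TE buffer (pH 7.6) and centrifugation at 21,000g. They were used at 25 µg/well in 50 mM Tris-HCl, 1 mM MgCl2, 0.02% CHAPS, pH 7.6, without BSA. Competition with 20 nM [5,6-3H]-nicotinic acid ran 2 h at room temperature, followed by GF/B filtration and scintillation counting. Duplicates, repeated three times.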
# [3] = molecular target: T1, Hydroxycarboxylic acid receptor 2; assay: Agonist activity at recombinant human HCA2 receptor expressed in Flp-IN HEK cells assessed as reduction in forskolin-stimulated cAMP accumulation measured after 30 mins relative to control; assay type: functional, cell-based; in short: as §1
# T1 sequence (Q8TDS4 whole entry): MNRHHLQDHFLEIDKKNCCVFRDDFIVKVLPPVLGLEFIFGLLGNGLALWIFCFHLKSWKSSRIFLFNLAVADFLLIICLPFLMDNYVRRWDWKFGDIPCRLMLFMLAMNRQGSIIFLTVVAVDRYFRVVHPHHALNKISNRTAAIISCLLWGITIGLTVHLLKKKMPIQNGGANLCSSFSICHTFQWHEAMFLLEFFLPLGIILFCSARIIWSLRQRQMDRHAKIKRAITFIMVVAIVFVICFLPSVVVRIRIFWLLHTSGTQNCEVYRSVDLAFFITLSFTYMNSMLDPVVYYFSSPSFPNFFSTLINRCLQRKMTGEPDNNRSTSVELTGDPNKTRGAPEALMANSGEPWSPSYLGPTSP
Compound,EC50 [1] [nM],IC50 [2] [nM],Emax [3] [%]
O=C(CCC#Cc1cccc(O)c1)NC1=C(C(=O)O)CCCC1,2980,138,89
O=C(/C=C/C#Cc1ccccc1)NC1=C(C(=O)O)CCCC1,1010,327,79
O=C(CCC#Cc1ccc(F)cc1)NC1=C(C(=O)O)CCCC1,630,291,99
O=C(/C=C/C#Cc1ccccc1O)NC1=C(C(=O)O)CCCC1,250,37,78
O=C(CCc1ccc(-c2cccc(O)c2)cc1)NC1=C(C(=O)O)CCCC1,230,32,96
O=C(/C=C/C#Cc1ccccc1Cl)NC1=C(C(=O)O)CCCC1,270,88,88
O=C(CCc1ccc(-c2ccc(O)cc2F)cc1)NC1=C(C(=O)O)CCCC1,260,58,99
O=C(/C=C/CCc1ccccc1)NC1=C(C(=O)O)CCCC1,19600,2830,70
O=C(CCC#Cc1ccccc1F)NC1=C(C(=O)O)CCCC1,360,67,90
O=C(CCC#Cc1ccc(O)cn1)NC1=C(C(=O)O)CCCC1,3370,665,91
O=C(/C=C/C#Cc1ccccc1F)NC1=C(C(=O)O)CCCC1,450,16,84
O=C(/C=C/C#Cc1cccc(O)c1)NC1=C(C(=O)O)CCCC1,390,383,92
O=C(CCC#Cc1ccccc1O)NC1=C(C(=O)O)CCCC1,720,229,93
O=C(CCc1ccc(-c2ccccc2O)cc1)NC1=C(C(=O)O)CCCC1,410,40,90
O=C(CCC#Cc1ccc(C(=O)O)cc1)NC1=C(C(=O)O)CCCC1,5610,3620,74

# Compounds with a lower EC50 [1], results first:
EC50 [1] [nM],IC50 [2] [nM],Emax [3] [%],Compound
160,13,91,O=C(CCC#Cc1ccc(O)cc1)NC1=C(C(=O)O)CCCC1
190,282,97,O=C(CCc1ccc(-c2ccccc2F)cc1)NC1=C(C(=O)O)CCCC1
90,76,94,O=C(CCC#Cc1ccc(O)cc1Cl)NC1=C(C(=O)O)CCCC1
110,331,96,O=C(/C=C/C#Cc1ccc(O)cc1F)NC1=C(C(=O)O)CCCC1
80,28,93,O=C(CCC#Cc1ccc(O)cc1F)NC1=C(C(=O)O)CCCC1
190,56,95,O=C(CCC#Cc1ccccc1Cl)NC1=C(C(=O)O)CCCC1
130,75,92,O=C(CCc1ccc(-c2ccccc2Cl)cc1)NC1=C(C(=O)O)CCCC1
70,21,92,O=C(CCc1ccc(-c2ccc(O)cc2)cc1)NC1=C(C(=O)O)CCCC1
130,25,97,O=C(/C=C/C#Cc1ccc(O)cc1)NC1=C(C(=O)O)CCCC1
